ChEMBL document CHEMBL6092210, “Synthesis, in vitro and in vivo biological evaluation of novel dual compounds targeting both acetylcholinesterase and serotonergic 5-HT4 receptors with potential interest in the treatment of Alzheimer's disease” (Eur J Med Chem, 2024)
Converted amounts (≈) assume the structure as drawn.

Assays:
Acetylcholinesterase [1] = molecular target: T1, Acetylcholinesterase (Homo sapiens, UniProt P22303); experiment: Inhibition of recombinant human erythrocyte AChE using acetyl-or butyrylthiocholine iodide as substrate at 1 x 10^-6M preincubated for 5 mins followed by substrate addition and measured every min for 10 mins by Ellman's method relative to control; conditions: dose 1.0 10^-6M, time 15.0 min
T1 sequence (P22303 whole entry): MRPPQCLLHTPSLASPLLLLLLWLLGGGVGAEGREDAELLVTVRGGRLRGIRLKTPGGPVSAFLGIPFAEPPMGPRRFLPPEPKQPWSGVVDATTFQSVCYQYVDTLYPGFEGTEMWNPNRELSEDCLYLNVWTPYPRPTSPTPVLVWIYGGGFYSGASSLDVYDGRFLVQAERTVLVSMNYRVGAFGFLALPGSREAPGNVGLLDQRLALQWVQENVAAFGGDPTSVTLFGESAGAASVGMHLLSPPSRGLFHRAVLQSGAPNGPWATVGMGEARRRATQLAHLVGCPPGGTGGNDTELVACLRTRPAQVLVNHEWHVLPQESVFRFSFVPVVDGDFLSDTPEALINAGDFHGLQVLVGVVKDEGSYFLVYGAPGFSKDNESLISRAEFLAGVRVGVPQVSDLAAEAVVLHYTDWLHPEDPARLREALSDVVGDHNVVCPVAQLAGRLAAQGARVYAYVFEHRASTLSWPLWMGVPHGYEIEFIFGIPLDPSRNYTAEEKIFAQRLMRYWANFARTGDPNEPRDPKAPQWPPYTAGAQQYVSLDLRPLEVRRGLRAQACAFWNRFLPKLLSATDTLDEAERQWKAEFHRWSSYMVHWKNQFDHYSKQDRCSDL
In short: (§1)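 AChE from human erythrocytes (0.05 U final) or recombinant AChE (0.025 U final), diluted in 20 mM HEPES pH 8 with 0.1 % Triton X-100, in an Ellman assay. DTNB is 0.3 mM in phosphate buffer pH 7.4 and compound is in DMSO. Enzyme and compound are preincubated 5 min at 25 °C. Reaction starts with 1 mM acetylthiocholine iodide solution.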

[2] = molecular target: T2, 5-hydroxytryptamine receptor 4 (Homo sapiens, UniProt Q13639); experiment: Inhibition of human recombinant 5HT4 receptor at 1 x 10^-6M incubated for 60 mins relative to control; conditions: dose 1.0 10^-6M
T2 sequence (Q13639 whole entry): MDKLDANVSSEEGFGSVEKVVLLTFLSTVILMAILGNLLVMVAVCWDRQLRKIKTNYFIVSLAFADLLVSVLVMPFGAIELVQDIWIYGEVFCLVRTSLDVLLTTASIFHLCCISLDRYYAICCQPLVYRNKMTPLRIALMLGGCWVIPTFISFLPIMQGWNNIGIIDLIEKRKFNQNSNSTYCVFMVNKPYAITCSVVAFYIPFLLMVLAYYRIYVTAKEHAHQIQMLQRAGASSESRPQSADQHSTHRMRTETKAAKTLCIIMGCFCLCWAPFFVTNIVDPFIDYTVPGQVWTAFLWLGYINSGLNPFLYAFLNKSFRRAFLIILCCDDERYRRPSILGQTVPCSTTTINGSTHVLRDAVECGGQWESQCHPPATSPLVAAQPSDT
In short: (§2)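 Membranes (2.5 μg protein) from a stable recombinant line expressing h5-HT4(b) receptor. Incubated in duplicate at 25 °C for 60 min with 0.2 nM [3H]-GR113808 in 25 mM Tris pH 7.4, with drug at 10^-6 or 10^-8 M. GF/C filtration; non-specific binding defined with 30 μM serotonin. Ki from five-point inhibition curves, ± SD.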

[3] = molecular target: T2, 5-hydroxytryptamine receptor 4; experiment: Inhibition of human recombinant 5HT4 receptor at 1 x 10^-8M incubated for 60 mins relative to control; conditions: dose 1.0 10^-8M; in short: as §2
[4] = molecular target: T2, 5-hydroxytryptamine receptor 4; experiment: Binding affinity to human recombinant 5HT4 receptor assessed as inhibition constant incubated for 60 mins
Acetylcholinesterase [5] = molecular target: T1, Acetylcholinesterase; experiment: Inhibition of recombinant human erythrocyte AChE using acetyl-or butyrylthiocholine iodide as substrate preincubated for 5 mins followed by substrate addition and measured every min for 10 mins by Ellman's method
[6] = molecular target: T2, 5-hydroxytryptamine receptor 4; experiment: Partial agonist activity at human recombinant 5HT4 receptor at 1 x 10^-6M incubated for 60 mins relative to control; format: functional; conditions: filed as partial agonist, dose 1.0 10^-6M
[7] = molecular target: T2, 5-hydroxytryptamine receptor 4; experiment: Partial agonist activity at human recombinant 5HT4 receptor at 1 x 10^-8M incubated for 60 mins relative to control; format: functional; conditions: filed as partial agonist, dose 1.0 10^-8M
[8] = molecular target: Cholinesterase (Equus caballus) (UniProt P81908); experiment: Inhibition of equine serum BuChE using Acetyl and butyrylthiocholine iodide as substrate at 1 x 10^-5M preincubated for 5 mins followed by substrate addition and measured every min for 10 mins by Ellman's method relative to control; conditions: dose 1.0 10^-5M, time 15.0 min
Chain of Cholinesterase (Equus caballus) (P81908 whole entry): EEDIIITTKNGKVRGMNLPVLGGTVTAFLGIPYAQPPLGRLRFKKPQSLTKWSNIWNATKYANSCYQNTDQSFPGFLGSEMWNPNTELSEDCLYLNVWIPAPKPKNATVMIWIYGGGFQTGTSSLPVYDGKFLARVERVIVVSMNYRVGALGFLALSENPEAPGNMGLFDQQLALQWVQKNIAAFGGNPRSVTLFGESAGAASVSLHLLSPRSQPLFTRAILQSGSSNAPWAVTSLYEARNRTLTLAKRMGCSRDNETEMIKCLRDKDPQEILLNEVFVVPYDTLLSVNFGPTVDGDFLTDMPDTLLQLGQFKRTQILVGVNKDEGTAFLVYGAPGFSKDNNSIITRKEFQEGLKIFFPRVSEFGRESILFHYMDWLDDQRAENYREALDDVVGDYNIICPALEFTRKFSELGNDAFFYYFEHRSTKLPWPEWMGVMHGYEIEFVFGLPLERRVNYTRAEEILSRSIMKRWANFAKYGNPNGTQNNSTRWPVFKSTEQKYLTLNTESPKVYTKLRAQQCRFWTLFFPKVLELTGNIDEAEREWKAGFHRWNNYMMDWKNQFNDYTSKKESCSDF

[9] = molecular target: Acetylcholinesterase (Electrophorus electricus) (UniProt O42275); experiment: Displacement of propidium iodide from electric eel AChE 1 x 10^-5M relative to control; conditions: dose 1.0 10^-5M
Chain of Acetylcholinesterase (Electrophorus electricus) (O42275 24-633 limits assumed): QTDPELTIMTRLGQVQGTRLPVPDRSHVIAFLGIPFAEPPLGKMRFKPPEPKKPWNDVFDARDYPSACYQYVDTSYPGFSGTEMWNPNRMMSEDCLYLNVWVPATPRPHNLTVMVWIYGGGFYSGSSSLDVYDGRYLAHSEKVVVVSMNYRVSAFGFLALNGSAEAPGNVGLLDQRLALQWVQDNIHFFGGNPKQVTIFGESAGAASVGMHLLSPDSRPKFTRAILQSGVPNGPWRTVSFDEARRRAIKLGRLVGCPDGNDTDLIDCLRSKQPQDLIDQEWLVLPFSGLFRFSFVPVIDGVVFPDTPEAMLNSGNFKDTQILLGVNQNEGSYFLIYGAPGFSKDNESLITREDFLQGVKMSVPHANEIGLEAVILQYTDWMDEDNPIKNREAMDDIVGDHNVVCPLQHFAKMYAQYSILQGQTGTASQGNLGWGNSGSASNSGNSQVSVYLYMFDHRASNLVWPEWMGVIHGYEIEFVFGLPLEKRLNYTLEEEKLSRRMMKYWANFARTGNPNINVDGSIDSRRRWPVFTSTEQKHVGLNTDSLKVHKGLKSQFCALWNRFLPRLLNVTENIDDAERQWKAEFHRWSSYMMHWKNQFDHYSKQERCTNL

[10] = molecular target: T2, 5-hydroxytryptamine receptor 4; experiment: Partial agonist activity at human recombinant 5HT4 receptor expressed in […] cells assessed as cAMP accumulation by measuring maximum efficacy in presence of serotonin by HTRF analysis relative to control; format: functional, cell-based; conditions: filed as partial agonist
In short: (§3)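 COS-7 cells grown in DMEM with 10 % dialyzed FCS and transiently transfected with HA-tagged h5-HT4R, then plated at 16,000 cells/well. At 24 h, cells were exposed for 10 min at 37 °C to 5-HT4 ligands in HEPES-buffered saline containing 0.1 % BSA and 0.1 mM RO-20-1724. Cells were lysed with 0.1 % Triton X-100 and cAMP measured by HTRF.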

[11] = molecular target: T2, 5-hydroxytryptamine receptor 4; experiment: (§4) Partial agonist activity at human recombinant 5HT4 receptor transiently transfected in […] cells using p-nitrophenyl phosphate disodium hexahydrate as substrate assessed as induction of sAPPalpha release incubated for 30 mins by microplate reader analysis; format: functional, cell-based; conditions: filed as partial agonist
In short: (§5)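 COS-7 cells co-transfected with FLG-tagged h5-HT4 receptor and SEAP-tagged mouse APP695, seeded at 300,000 cells/well. At 24 h, cells were exposed to drug for 30 min. Supernatants were collected and secreted SEAP activity read colorimetrically with p-nitrophenyl phosphate as substrate.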

[12] = molecular target: T2, 5-hydroxytryptamine receptor 4; experiment: as §4, with “release by measuring maximum efficacy” for “release”, “analysis relative to control” for “analysis”; format: functional, cell-based; in short: as §5
[13] = molecular target: T2, 5-hydroxytryptamine receptor 4; experiment: Partial agonist activity at human recombinant 5HT4 receptor at 1 x 10^-8M incubated for 60 mins; format: functional
Cholinesterase = Cholinesterase (Equus caballus, UniProt P81908); experiment: Inhibition of equine serum BuChE using Acetyl and butyrylthiocholine iodide as substrate preincubated for 5 mins followed by substrate addition and measured every min for 10 mins by Ellman's method
Chain of Cholinesterase (P81908 whole entry): as the sequence (P81908 whole entry) above

[14] = molecular target: T2, 5-hydroxytryptamine receptor 4; experiment: Partial agonist activity at human recombinant 5HT4 receptor expressed in […] cells assessed as cAMP accumulation in presence of serotonin by HTRF analysis; format: functional, cell-based; in short: as §3
[15] = Intrinsic solubility of the compound at pH 12 by classical shake-flask method; format: physicochemical; conditions: buffer
In short: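 Shake-flask method: 1 mg compound in 4 mL pH 12 phosphate buffer with KCl, n = 3. Sonicated, shaken at room temperature for 48 h, centrifuged. Supernatant mixed 1:1 with acetonitrile/DMSO (99:1) and quantified by UV at 326 nm against a four-point calibration curve.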

[16] = Thermodynamic solubility of compound at pH 7.4 by classical shake-flask method; format: physicochemical; conditions: buffer, read-out: Therm_solubility
In short: (§6)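 Shake-flask thermodynamic solubility (OECD 105, miniaturized). 1 mg of solid added to 4 mL of water or potassium phosphate buffer at pH 7.4 or 12 (n = 3), sonicated and shaken horizontally at room temperature for 48 h. After centrifugation, supernatant was mixed 1:1 with acetonitrile/DMSO and quantified by UV at 326 nm against a four-point calibration curve.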

[17] = Thermodynamic solubility of compound by classical shake-flask method; format: physicochemical; conditions: read-out: Therm_solubility; in short: as §6
P-glycoprotein (ABCB1) [18] = molecular target: T3, P-glycoprotein (ABCB1) (Homo sapiens, UniProt P08183); experiment: Inhibition of P-glycoprotein mediated Rhodamine-123 efflux in human NCI/ADR-RES cells assessed as increase in intracellular fluorescence at 10 uM incubated for 24 hrs relative to control; format: cell-based; conditions: probe Rhodamine-123
T3 sequence (P08183 whole entry): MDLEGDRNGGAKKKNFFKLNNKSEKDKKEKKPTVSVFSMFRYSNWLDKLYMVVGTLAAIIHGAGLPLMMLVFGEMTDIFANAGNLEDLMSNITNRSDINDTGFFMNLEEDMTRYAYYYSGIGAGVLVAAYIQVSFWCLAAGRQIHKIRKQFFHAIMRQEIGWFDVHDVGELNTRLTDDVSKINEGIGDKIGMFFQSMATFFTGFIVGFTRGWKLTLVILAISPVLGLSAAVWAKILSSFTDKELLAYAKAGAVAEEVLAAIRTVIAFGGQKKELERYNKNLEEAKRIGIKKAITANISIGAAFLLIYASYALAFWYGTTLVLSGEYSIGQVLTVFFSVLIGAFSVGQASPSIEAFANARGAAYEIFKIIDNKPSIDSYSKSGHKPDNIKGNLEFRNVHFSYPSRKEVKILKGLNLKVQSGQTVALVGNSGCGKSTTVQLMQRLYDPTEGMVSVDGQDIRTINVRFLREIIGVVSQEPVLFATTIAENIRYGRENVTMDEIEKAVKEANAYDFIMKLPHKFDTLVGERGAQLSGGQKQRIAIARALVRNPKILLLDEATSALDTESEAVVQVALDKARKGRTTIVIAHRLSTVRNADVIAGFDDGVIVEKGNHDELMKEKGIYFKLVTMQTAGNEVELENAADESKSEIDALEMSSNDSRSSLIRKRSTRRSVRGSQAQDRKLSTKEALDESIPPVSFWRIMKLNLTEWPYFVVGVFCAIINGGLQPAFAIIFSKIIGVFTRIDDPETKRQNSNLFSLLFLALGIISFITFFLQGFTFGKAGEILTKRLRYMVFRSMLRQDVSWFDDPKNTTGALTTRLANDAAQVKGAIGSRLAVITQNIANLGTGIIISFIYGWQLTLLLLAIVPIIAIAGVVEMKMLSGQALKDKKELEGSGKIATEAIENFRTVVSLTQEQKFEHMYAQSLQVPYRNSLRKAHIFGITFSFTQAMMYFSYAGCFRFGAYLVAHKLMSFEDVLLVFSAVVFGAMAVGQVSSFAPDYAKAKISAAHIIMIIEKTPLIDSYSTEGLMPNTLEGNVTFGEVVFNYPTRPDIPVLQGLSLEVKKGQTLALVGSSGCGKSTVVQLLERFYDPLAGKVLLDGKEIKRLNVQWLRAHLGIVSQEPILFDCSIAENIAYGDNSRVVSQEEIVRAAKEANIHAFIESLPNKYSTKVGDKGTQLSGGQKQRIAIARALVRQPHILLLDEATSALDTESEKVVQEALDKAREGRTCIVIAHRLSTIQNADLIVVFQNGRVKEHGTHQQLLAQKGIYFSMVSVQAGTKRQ
In short: (§7)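 NCI/ADR-RES cells in RPMI with 10 % FCS, seeded 24 h before the assay. […] Washed three times, lysed in Tris/SDS, fluorescence read (ex 507/em 528 nm). Cyclosporin A as positive control.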

P-glycoprotein (ABCB1) [19] = molecular target: T3, P-glycoprotein (ABCB1); experiment: Inhibition of P-glycoprotein mediated Rhodamine-123 efflux in human NCI/ADR-RES cells assessed as increase in intracellular fluorescence at 1 uM incubated for 24 hrs relative to control; format: cell-based; conditions: probe Rhodamine-123; in short: as §7
[20] = Cytotoxicity against human MRC5 cells assessed as growth inhibition at 10 uM incubated for 72 hrs by MTS assay relative to control; format: toxicity, cell-based; conditions: read-out: Activity
In short: (§8)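 MRC5-SV2 cells in D-MEM with 10 % FCS, treated 24 h after plating with compound from DMSO stock (DMSO 1 % final). After 72 h, MTS added for 3 h at 37 °C and absorbance read at 490 nm. Growth inhibition = (1 − OD treated/OD control) × 100, triplicate experiments.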

[21] = Cytotoxicity against human MRC5 cells assessed as growth inhibition at 1 uM incubated for 72 hrs by MTS assay relative to control; format: toxicity, cell-based; conditions: read-out: Activity; in short: as §8
[22] = Mutagenicity in Salmonella typhimurium TA97a by Ames test; format: toxicity; conditions: salmonella enterica subsp. enterica serovar typhimurium
In short: (§9)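 Semi-quantitative spot test with S. typhimurium TA97a, TA98, TA100 and TA102, with and without S9 mix.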

[23] = Mutagenicity in Salmonella typhimurium TA98 by Ames test; format: toxicity; conditions: salmonella enterica subsp. enterica serovar typhimurium; in short: as §9
[24] = Mutagenicity in Salmonella typhimurium TA100 by Ames test; format: toxicity; conditions: salmonella enterica subsp. enterica serovar typhimurium; in short: as §9
[25] = Mutagenicity in Salmonella typhimurium TA102 by Ames test; format: toxicity; conditions: salmonella enterica subsp. enterica serovar typhimurium; in short: as §9
[26] = Oral bioavailability in Wistar rat at 1 to 9 mg/kg; format: ADME, organism-based; conditions: in vivo, dose 1-9 mg/kg
In short: (§10)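 Oral doses of 1, 3 and 9 mg/kg alongside iv and ip dosing, in 0.9 % saline, n = 3 per dose. Terminal plasma under isoflurane at six time points, UHPLC–MS/MS quantification. Bioavailability from non-compartmental AUCs, with the methods giving F = (AUCpo/AUCip) × (Doseip/Dosepo).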

[27] = Oral bioavailability in C57BL6 mouse at 1 to 9 mg/kg; format: ADME, organism-based; conditions: in vivo, dose 1-9 mg/kg; in short: as §10
[28] = AUC in Wistar rat at 3 mg/kg, ip; format: ADME, organism-based; conditions: in vivo
In short: (§11)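 Single ip dose in 0.9 % saline (10 mL/kg mouse, 2 mL/kg rat), n = 3 per dose. CSF from cisterna magna and cardiac-puncture blood taken under isoflurane at six time points. Protein precipitation, then UHPLC–MS/MS (LLOQ 1 ng/mL). AUC0–∞ by linear trapezoidal non-compartmental analysis.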

[29] = AUC in C57BL6 mouse at 3 mg/kg, ip; format: ADME, organism-based; conditions: in vivo; in short: as §11
Acetylcholinesterase [30] = molecular target: T1, Acetylcholinesterase; experiment: Inhibition of recombinant human erythrocyte AChE using acetyl-or butyrylthiocholine iodide as substrate at 1 x 10^-5M preincubated for 5 mins followed by substrate addition and measured every min for 10 mins by Ellman's method relative to control; conditions: dose 1.0 10^-5M, time 15.0 min; in short: as §1

Nc1cc(OCCF)c(C(=O)CCC2CCN(CC3CCCCC3)CC2)cc1I
inhibition (Acetylcholinesterase [1]): 45% | inhibition [2]: 101% | inhibition [3]: 22% | Ki [4]: 521 nM

Nc1ccc(C(=O)CCC2CCN(CC3CCCCC3)CC2)c(OCCF)c1
inhibition (Acetylcholinesterase [1]): 79% | IC50 (Acetylcholinesterase [5]): 318 nM | inhibition [2]: 100% | inhibition [3]: 27% | Ki [4]: 39.9 nM

CCOc1cc(N)ccc1C(=O)CCC1CCN(CC2CCCCC2)CC1
inhibition (Acetylcholinesterase [1]): 93% | IC50 (Acetylcholinesterase [5]): 87.1 nM | inhibition [2]: 101% | inhibition [3]: 38% | Ki [4]: 24.7 nM

COc1cc(N)c(F)cc1C(=O)CCC1CCN(CC2CCCCC2)CC1 [listing 1 of 2 here]
inhibition (Acetylcholinesterase [1]): 96% | inhibition [2]: 102% | inhibition [3]: 68% | Activity [6]: 100% | Activity [7]: 66% | inhibition [8]: 65% | inhibition [9]: 22% | Emax [10]: 67.3% | Activity [11]: Dose-dependent-effect | EC50 [11]: 23 nM | Emax [12]: 19.7%

COc1cc(N)c(F)cc1C(=O)CCC1CCN(CC2CCCCC2)CC1 [listing 2 of 2 here]
Ki [13]: 9.6 nM | IC50 (Cholinesterase): 6200 nM | EC50 [14]: 1.3 nM | solubility thermodynamic [15]: 2 µM (≈ 0.753 µg/mL) | solubility thermodynamic [16]: 104 µM (≈ 39.2 µg/mL) | solubility thermodynamic [17]: 444 µM (≈ 167 µg/mL) | inhibition at 24 h, 10 µM (P-glycoprotein (ABCB1) [18]): 111% | inhibition at 24 h, 1 µM (P-glycoprotein (ABCB1) [19]): 125% | inhibition at 72 h, 10 µM [20]: 0% | inhibition at 72 h, 1 µM [21]: 0% | Activity [22]: Non-toxic | Activity [23]: Non-toxic | Activity [24]: Non-toxic | Activity [25]: Non-toxic | bioavailability [26]: 3.6% | bioavailability [27]: 12.4% | AUC [28]: 9.26 ng·h/mL | AUC [29]: 7.66 ng·h/mL

COc1cc(NC(C)=O)c(Cl)cc1C(=O)CCC1CCN(CC2CCCCC2)CC1
inhibition (Acetylcholinesterase [1]): 98% | inhibition [2]: 94% | inhibition [3]: 1% | Ki [4]: 270 nM

COc1cc(O)c(Cl)cc1C(=O)CCC1CCN(CC2CCCCC2)CC1
inhibition (Acetylcholinesterase [1]): 78% | inhibition [2]: 76% | inhibition [3]: 2%

COc1cc(N)c(Cl)cc1C(=O)CCC1CCN(CC2CCCCC2)CC1
inhibition (Acetylcholinesterase [1]; tested as the 2H-labelled form): 92% | inhibition ([2]; tested as the 2H-labelled form): 98% | inhibition ([3]; tested as the 2H-labelled form): 29%

COc1cc(N)c(I)cc1C(=O)CCC1CCN(CC2CCCCC2)CC1
inhibition (Acetylcholinesterase [30]): 88% | inhibition [2]: 103% | inhibition [3]: 36%

COc1cc(N)ccc1C(=O)CCC1CCN(CC2CCCCC2)CC1
inhibition (Acetylcholinesterase [30]): 97% | inhibition [2]: 96% | inhibition [3]: 10%

COc1c(C(=O)CCC2CCN(CC3CCCCC3)CC2)cc(F)c(N)c1Br
inhibition (Acetylcholinesterase [1]): 85% | IC50 (Acetylcholinesterase [5]): 309 nM | inhibition [2]: 80% | inhibition [3]: 8%
